Assay outcomes deposited in PubChem BioAssay by several laboratories.
Rows were chosen to be rich in hits. Some 2.6% of all compounds tested hit in one or more screens of this group.
SENP6 block: blocks the human protease SENP6. Q9GZR1. Recombinant SENP6 catalytic domain, aminoluciferin luminescence. inhibition, % at 10 µM. actives 1.8% (n = 330,000);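 active = inhibition above about 50% at the single tested dose, limit read from the data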
SENP7 block: blocks the human protease SENP7 | Q9BQF6 | recombinant SENP7, Z-RLRGG-aminoluciferin luminescence, 40 min | inhibition, % at 5 µM | actives 1.5% (n = 330,000);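 active = inhibition above about 50% at the single test dose, limit read from the data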
SENP1 FRET inh: inhibitors of human SENP1 SUMO protease catalytic domain; Q9P0U3; recombinant SENP1 catalytic domain, CyPet-SUMO1-YPet FRET cleavage; inhibition, % at 10 µM; actives 0.21% (n = 360,000); AID 624204;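 active = inhibition at least 30% at 10 µM, raw YFP signal under a set limit, fluorescence ratio 0.5 to 1.5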
Target sequence (Q9P0U3 419-644 limits assumed): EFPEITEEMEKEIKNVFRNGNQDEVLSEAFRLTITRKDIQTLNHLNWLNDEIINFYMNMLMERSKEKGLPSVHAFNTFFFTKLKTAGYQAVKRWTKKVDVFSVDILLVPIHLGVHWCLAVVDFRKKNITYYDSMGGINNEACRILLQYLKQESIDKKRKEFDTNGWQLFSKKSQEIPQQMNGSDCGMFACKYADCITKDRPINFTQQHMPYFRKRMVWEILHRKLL
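Test system: hSENP1 catalytic domain, recombinant; Amount: 20 pM final SENP1 enzyme; Medium: Tris pH 8 buffer plus EDTA, NaCl, BME, BSA, NP40, catalase; Schedule: 50 min enzyme reaction, room temperature, light-protected; Technique: FRET fluorescence in CFP and YFP emission channels; Controls: no-enzyme wells low, DMSO-plus-enzyme wells high control.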
Platelet DG rel: modulates dense granule release in human platelets. inhibition, %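 (compounds screened at 7.5 µM in platelet-rich plasma)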. human platelet-rich plasma, SFLLRN dense granule ATP release, luminescence. actives 0.22% (n = 300,000);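 active = mean replicate score, as percent of positive control, at or above 50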
SENP8 block-1: blocks the human protease SENP8 | Q96LD8 | purified SENP8, Z-RLRGG-aminoluciferin cleavage, luminescence | inhibition, % at 10 µM | actives 1.2% (n = 330,000) | AID 2540; in the data active = inhibition above about 50%
Target sequence (Q96LD8 whole entry, looked up): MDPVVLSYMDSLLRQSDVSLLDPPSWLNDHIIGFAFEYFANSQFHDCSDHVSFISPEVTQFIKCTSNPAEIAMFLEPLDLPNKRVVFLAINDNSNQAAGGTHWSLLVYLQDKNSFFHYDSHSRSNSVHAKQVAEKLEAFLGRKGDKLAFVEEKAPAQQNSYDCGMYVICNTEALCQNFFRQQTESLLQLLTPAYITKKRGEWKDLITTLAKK
SENP8 block-2: blocks human SENP8 cleavage of Nedd8 substrate; AID 602440; actives 0.64% (n = 360,000); inhibition, % at 20 µM; recombinant SENP8, Nedd8 substrate fluorescence; in the data active = inhibition mostly above about 40%, no sharp cut-off; inactive = mostly below about 27%
A number is an active result; . = inactive; / = no result given; ! = not confirmed by another sample.

SMILES | SENP6 block | SENP7 block | SENP1 FRET inh | Platelet DG rel | SENP8 block-1 | SENP8 block-2
O=c1c(=NNc2ccccc2Cl)c(=O)c2ccccc12 | / | / | . | / | / | 40
Cc1ccc(NC2=C/C(=N/S(=O)(=O)c3cccs3)c3ccccc3C2=O)cc1C | / | / | . | . | / | 61
COC1=CC(=NCl)C=CC1=NCl | / | / | . | / | / | 76
O=C(/C=C/Nc1ccccc1O)c1ccco1 | 89 | 85 | . | . | 77 | .
NC(=O)C1CCN(C2=C(NS(=O)(=O)c3ccc(Cl)cc3)C(=O)c3ccccc3C2=O)CC1 | . | . | . | . | . | 44
CC1(Cc2ccc(C(F)(F)F)o2)C(=O)Nc2cc(-c3ccc(F)cc3F)ccc21 (stereo unspecified) | / | / | . | / | / | .
O=C(/C=C\Nc1ccc2c(c1)OCO2)c1ccc(Cl)s1 | . | 70.8 | . | . | . | .
O=c1oc(CCCO)cc2ccc(Br)cc12 | . | . | . | / | . | .
CCCC(=O)Nc1ccc(C(=O)Nc2cccc(OC)c2)cc1 | . | . | . | . | . | .
COc1ccc(C(C#N)N2N=C(C)CC2c2ccccc2)cc1OC (stereo unspecified) | . | . | . | . | . | .
O=C(NC1CC1)c1cc(=S)[nH]c2ccccc12 | . | . | . | / | . | .
COC1=CC(=O)C(OC)=C(OC)C1=O | / | / | . | / | / | 41
CCc1nc2c(OCc3c(C)noc3C)cccn2c1N(C)C(=O)c1ccccc1F | / | / | . | / | / | .
O=c1cc(CSc2nnc(Nc3ccccc3)s2)nc2sccn12 | . | . | . | / | . | .
CCOc1ccc(NC(=O)COc2cccc3c2CCN(Cc2cccnc2)C3=O)cc1 | . | . | . | . | . | .
COC(=O)c1ccc(NC(=O)c2ccccc2C(=O)Nc2ccc(C(=O)OC)cc2)cc1 | . | . | . | . | . | .
CCCC(=Nc1ccc(N)cc1)C1=C(O)C(C(=O)OC)C(C)(C)CC1=O (stereo unspecified) | . | . | 44 | . | . | 80
O=C(O)c1ccccc1NS(=O)(=O)c1ccc(NN=Cc2ccccc2F)c([N+](=O)[O-])c1 | . | . | . | / | . | .
C/C(=N\Nc1ccc(C(=O)c2c(C)cc3ccccn23)cc1[N+](=O)[O-])c1ccc(O)cc1 | . | . | . | . | . | 62.4
Cc1[nH]n(C(N)=S)c(=O)c1C(c1ccccc1)C(C#N)C#N (stereo unspecified) | . | . | . | . | . | .
CC(=O)Oc1ccc(-c2cc3c(OC(C)=O)cc(OC(C)=O)cc3oc2=O)cc1 | . | . | . | 58 | . | .
Cc1ccc(S(=O)(=O)NC2=C(N3CCN(c4ccccc4F)CC3)C(=O)c3ccccc3C2=O)cc1 | . | . | . | . | . | 46!
CCn1c(CNC(=O)c2ccccc2Br)nnc1SCC(=O)NC1=NCCS1 | . | . | . | . | . | .
O=C1CC(c2ccc(O)c(O)c2)Oc2c1ccc(O)c2O (stereo unspecified) | . | . | . | / | . | 50.8
O=c1[nH]c2ccc(NC(=S)Nc3ccccc3Cl)cc2[nH]1 | . | . | . | 53.9 | . | .
SMILES | SENP6 block | SENP7 block | SENP1 FRET inh | Platelet DG rel | SENP8 block-1 | SENP8 block-2
CCOC(=O)c1nc2sc3c(c2c(=O)[nH]1)CCCC3 | . | . | . | 60.4 | . | .
COc1cc([N+](=O)[O-])cc(/C=N/NC(=O)c2cc(C)nc3ccccc23)c1O | . | . | 40 | . | . | .
CN1CCS/C1=C/C=C1\SC(=S)N(CC(=O)O)C1=O | . | . | 66 | . | . | .
C=C1C(=O)OCC2C(C(=O)O)=CC3C(C)C(C)=CC123 (stereo unspecified) | / | / | . | / | / | .
CCCCc1ccc(CC2S/C(=C(\C#N)C(=O)N3CCOCC3)N(c3ccccc3)C2=O)cc1 (stereo unspecified) | . | . | 34 | . | . | .
Cc1ccc(S(=O)(=O)NCCCNS(=O)(=O)c2ccccc2)cc1 | . | . | . | . | . | .
COc1ccc(CNC(=O)C2CCN(S(=O)(=O)c3ccc4c(c3)N(C(C)=O)CCO4)CC2)cc1 | . | . | . | . | . | .
CCOc1ccc(NC(C)c2cc(Cl)ccc2O)cc1 (stereo unspecified) | . | . | . | . | . | 45.6
COc1ccc(NC(=O)C(=O)NCC2CCCN2S(=O)(=O)c2cccs2)cc1 (stereo unspecified) | . | . | . | . | . | .
